From PubChem
In the library only some 1.8% were active in any assay of this set; here they are far more common.
Casp6 inh: caspase-6 (human) enzyme inhibition | P55212 | purified caspase-6, Z-VEID-R110 cleavage fluorescence | inhibition, % at 12.5 µM | 350,000 compounds, 0.53% hits | AID 686996;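 active = mean inhibition across replicates at least about 35%, with every replicate also reaching that limit, limit read from the data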;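 also: 0% = median of neutral control wells and 100% = no fluorescence left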
LEDGF integ inh: blocks HIV-1 LEDGF/p75-dependent DNA integration; TR-FRET IN-LEDGF/p75 DNA integration, Eu/Cy5; inhibition, % at 3.7 µM; 370,000 compounds, 0.64% hits;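 active = inhibition above the screen-wide mean plus 3 SD, cut at about 13% in these data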;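 also: signal is the Cy5 over europium emission ratio at 671 and 618 nm; 0% = plate median of compound wells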
MBD2 inh: inhibitors of human MBD2 binding to methylated oligonucleotide; TR-FRET; inhibition, % at 4.4 µM; 370,000 compounds, 0.31% hits; in the data active = inhibition above about 13%
TDP2 absorb: TDP2 (human) inhibition, absorbance primary screen; O95551; recombinant TDP2, T5PNP hydrolysis, p-nitrophenol absorbance 415 nm; inhibition, % at 12.8 µM; 370,000 compounds, 0.34% hits;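 active = inhibition above the mean of all tested compounds plus 3 SD, set per campaign, cut at about 25% in these data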;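 also: 0% = DMSO with enzyme and 100% = buffer with substrate but no TDP2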
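Material: recombinant human TDP2; quantity: TDP2 enzyme at 120 nM final; medium: Tris-HCl pH 7.5 with MgCl2; compound: single concentration, 12.8 µM nominal, with 1% DMSO; incubation: 2 h enzyme incubation at 37 °C; signal: epi absorbance; measure: percent inhibition; benchmarks: high control without enzyme, low control DMSO plus TDP2; repeats: singlicate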
NSD2 HMT inh: blocks human histone methyltransferase NSD2; O96028; NSD2 peptide methylation, AlphaScreen, 120 min; inhibition, % at 12.5 µM; 310,000 compounds, 0.54% hits; in the data active = inhibition above about 50%
UHRF1 MBD2 ctr: human UHRF1 methylated DNA binding inhibitors. Q96T88. UHRF1 binding to methylated oligo, TR-FRET. inhibition, % at 4.4 µM. 370,000 compounds, 0.75% hits; in the data active = inhibition above about 21%;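 also: UHRF1 SRA domain binding a hemimethylated CpG hairpin DNA probe; 0% = median of test compound wells and 100% = reference inhibitor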
* = called active by the depositor; . = no result shown.

SMILES	Casp6 inh	LEDGF integ inh	MBD2 inh	TDP2 absorb	NSD2 HMT inh	UHRF1 MBD2 ctr
Cc1nnsc1SCCNC(=O)c1c(F)cccc1F	.	-3	-2	-8	36	4
COc1ccc(S(=O)(=O)Nc2cccc3c2O[C@H](CN(C)S(C)(=O)=O)[C@H](C)CN([C@@H](C)CO)C3=O)cc1	0	.	.	.	.	.
C[C@H]1CN([C@@H](C)CO)C(=O)c2cccc(NC(=O)Nc3ccccc3)c2O[C@@H]1CN(C)C	4	.	.	.	.	.
COc1ccc2c3c([nH]c2c1)[C@@H](CO)N(S(=O)(=O)c1cn(C)cn1)CC31CCN(Cc2ccccc2F)CC1	1	.	.	.	.	.
COC(=O)[C@H](Cc1c[nH]c2ccccc12)NC(=O)Cc1c[nH]c2ccccc12	5	1	-2	0	2	-3
CC1=NN(c2ccccc2)C(=O)C1/C=C1/NC(=S)NC1=O (stereo not drawn)	3	-1	-1	4	0	-5
O=C(N/N=C/c1ccc(-c2ccccc2C(=O)O)o1)c1cccs1	.	5	-2	2	26	23*
CCN(CC)c1ccc2c(-c3ccc(S(=O)(=O)O)cc3S(=O)(=O)[O-])c3ccc(=[N+](CC)CC)cc-3oc2c1	-40	.	.	.	61*	.
CNC[C@H]1Oc2c(NS(=O)(=O)c3cccs3)cccc2C(=O)N([C@@H](C)CO)C[C@H]1C	10	.	.	.	.	.
CCOCCCN(C(=O)c1snc(C(N)=O)c1N)C(C(=O)NCCC(C)C)c1ccc(C)cc1 (stereo not drawn)	.	.	.	.	0	.
CC1=CC(=O)N(c2cccc3c(N4C(=O)C=C(C)C4=O)cccc23)C1=O	1	7	15*	-1	.	23*
O=C(CCc1ccc(O)c(O)c1)N/N=C/c1cc2c(cc1[N+](=O)[O-])OCO2	21	53*	5	-1	17	28*
O=C(CCN1C(=O)/C(=C\c2ccccc2F)SC1=S)Nc1ccc(C(=O)O)c(O)c1	14	-1	2	-18	27	2
COc1ccc(C(C)=O)cc1COC(=O)c1ccc2c(c1)OCCO2	0	-1	1	8	.	-3
O=C(C[C@@H]1C[C@@H]2c3cc(NC(=O)C4CCOCC4)ccc3O[C@@H]2[C@H](CO)O1)NCc1cccc(F)c1	3	.	.	.	.	.
O=C(N/N=C/c1ccoc1)c1cc(O)cc(O)c1	74*	8	5	0	6	28*
CCC(C)Nc1nc2c(C)cccn2c(=O)c1C=Nc1ccc(OC)cc1 (stereo not drawn)	41*	-4	-6	1	-1	-3
CC(=O)Nc1ccc(S(=O)(=O)Nc2cccc(-c3nc4cc(C)ccc4o3)c2)cc1	3	7	6	-4	3	21*
COc1ccc(CN2C(C)C3C(C)=CC2C2C(=O)N(C)C(=O)C32)cc1 (stereo not drawn)	-2	.	.	.	.	.
COc1ccc2c3c([nH]c2c1)[C@H](CO)N(C(=O)c1ccccc1)CC31CN(Cc2cccnc2)C1	0	.	.	.	.	.
COC(=O)c1ccc(=O)n(CC(=O)c2ccc(Cl)cc2)c1	-1	1	3	2	-2	27*
O=C(Cc1cccs1)N/N=C/C=C\c1ccco1	34	7	10	3	4	0
Cc1noc(C)c1NC(=O)Nc1ccc2c(c1)C(=O)N([C@H](C)CO)C[C@@H](C)[C@@H](CN(C)C(=O)NC1CCCCC1)OCCCC[C@@H](C)O2	1	.	.	.	.	.
CCCCCC(=O)NC(=S)Nc1ccccc1C(=O)OC	.	6	12	5	1	24*
CC(C)n1nnnc1-c1ccc(Cl)cc1	4	3	2	-7	-2	21*
SMILES	Casp6 inh	LEDGF integ inh	MBD2 inh	TDP2 absorb	NSD2 HMT inh	UHRF1 MBD2 ctr
O=C(NCCn1cc(SCC(=O)N2CCOCC2)c2ccccc21)c1ccccc1	-1	1	-5	8	.	-2
Cc1ccc(NC(=O)CN2C(=O)N/C(=C/c3cccn3-c3ccc(C(=O)O)cc3)C2=O)cc1	.	57*	72*	16	.	102*
Cc1c(C#N)c(O)[nH]c(=O)c1N=Nc1ccc(S(N)(=O)=O)cc1	44*	6	-19	11	12	-31
Cc1ccc(NC(=S)NCC2CCN(C(C)c3ccccc3)C2)cc1C (stereo not drawn)	-15	1	1	0	8	23*
Cc1c(NC(=O)/C(C#N)=C/c2ccc(-c3ccc(Cl)cc3)o2)c(=O)n(-c2ccccc2)n1C	.	0	8	13	2	22*
CC(=O)Nc1ccc2oc(-c3ccccc3)nc2c1	1	-3	2	4	-1	23*
C[C@@H]1CN([C@H](C)CO)C(=O)c2cc(-c3cncnc3)cnc2O[C@H]1CN(C)C(=O)c1cccc(F)c1	-2	.	.	.	.	.
O=C(O)c1ccc(NC(=S)NC(=O)C(c2ccccc2)c2ccccc2)cc1	5	4	-3	1	6	-1
O=C(NC(=S)NC1CCSC1=O)c1cccs1 (stereo not drawn)	4	-2	-3	-2	2	50*
COc1cccc(CN2CCC(C(=O)Nc3ccc(-c4cccc(C)c4)cc3)CC2)c1O	0	3	9	-4	.	71*
COc1cc(C2(c3ccc(O)c(OC)c3)C(=O)Nc3c(C)cc(Br)cc32)ccc1O	9	-3	0	2	1	31*
COc1ccccc1N1C(=O)Cc2ccccc2C1=O	49*	-5	-1	-3	.	-3
CC1CCN(C(=S)c2cn(Cc3cccc(F)c3)c3ccccc23)CC1	-1	2	-3	3	2	29*
NC(=O)c1ccsc1NC(=O)c1ccc(S(=O)(=O)N2CCCC2)cc1	1	0	-3	7	.	1
C[C@H]1CN([C@@H](C)CO)C(=O)c2cc(-c3cccc(C#N)c3)cnc2O[C@@H]1CN(C)Cc1cccnc1	-2	.	.	.	.	.
Cc1ccc(-c2cn3cccnc3n2)cc1	-1	0	5	-5	1	0
CCOC(=O)C1=C(C)N(C)C(C)=C(C(=O)OCC)C1c1ccc(Cl)cc1	5	-1	6	-6	1	26*
CCOc1ccccc1OCC(=O)Nc1ccc(S(=O)(=O)Nc2ncccn2)cc1	.	-1	5	-24	.	3
O=C(C[C@@H]1C[C@@H]2c3cc(NC(=O)C4CCOCC4)ccc3O[C@@H]2[C@H](CO)O1)NCc1ccccc1F	4	.	.	.	.	.
COc1ccc(NC(=S)N2CCC(C(=O)c3ccc(C)cc3)CC2)c(OC)c1	0	-8	2	1	2	26*
Cc1cc(C)c(NC(=O)COC(=O)c2ccc([N+](=O)[O-])s2)c(C)c1	.	1	-4	-8	-1	-2
